Bioassay records as filed in PubChem.
This is a sample that favours compounds with a hit; in the whole collection about 2.3% have one here.
PAFAH2 inh: PAFAH2 (human) inhibition. actives 0.99% (n = 340,000). recombinant PAFAH2, FP-rhodamine activity probe, fluorescence polarization. AID 492956. Q99487. inhibition, % at 3.39 µM;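 active = inhibition above the mean over all tested compounds plus 3 SD, cut at about 30% in these data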;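 also: inhibitors block probe labeling of enzyme so polarization drops; 0% = enzyme with DMSO and 100% = wells lacking PAFAH2 protein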
PAFAH1B3 inh: inhibitors of human PAFAH1B3. Q15102. recombinant PAFAH1B3, FP-rhodamine probe, fluorescence polarization. inhibition, % at 3.39 µM. actives 0.28% (n = 340,000). AID 492972;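 active = inhibition above the screen-wide average of all tested compounds plus 3 SD, cut at about 25% in these data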;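 also: 0% = enzyme with DMSO only and 100% = wells lacking PAFAH1B3 protein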
TDP2 inh: TDP2 (human) inhibition, absorbance primary screen. O95551. recombinant TDP2, T5PNP hydrolysis, p-nitrophenol absorbance 415 nm. inhibition, % at 12.8 µM. actives 0.34% (n = 370,000);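 active = inhibition above the mean of all tested compounds plus 3 SD, set per campaign, cut at about 25% in these data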;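 also: 0% = DMSO with enzyme and 100% = buffer with substrate but no TDP2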
Target sequence (O95551 whole entry, looked up): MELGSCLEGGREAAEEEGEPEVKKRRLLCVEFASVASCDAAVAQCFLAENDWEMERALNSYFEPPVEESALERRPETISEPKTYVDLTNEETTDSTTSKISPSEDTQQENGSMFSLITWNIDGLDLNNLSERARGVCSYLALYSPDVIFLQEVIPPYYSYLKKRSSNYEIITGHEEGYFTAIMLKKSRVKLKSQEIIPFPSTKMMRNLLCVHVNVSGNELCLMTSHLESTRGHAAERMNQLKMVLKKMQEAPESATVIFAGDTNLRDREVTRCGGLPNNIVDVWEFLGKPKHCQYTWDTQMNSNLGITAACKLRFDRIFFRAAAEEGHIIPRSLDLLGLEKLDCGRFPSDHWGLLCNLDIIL
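Test system: Human TDP2 enzyme | Reagent: 5 mM T5PNP | Compound dosing: 12.8 µM single point, 1% DMSO | Incubation: Enzyme reaction with compound for 2 h at 37 °C | Technique: p-Nitrophenol epi absorbance | Read-out: % inhibition relative to enzyme-containing and enzyme-free wells | Benchmarks: High control without enzyme, low control DMSO plus TDP2 | Replicates: Singlicate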
PAFAH1B2 inh: blocks human PAF acetylhydrolase 1b catalytic subunit 2 | inhibition, % at 3.39 µM | actives 1.2% (n = 340,000) | recombinant PAFAH1B2, FP-rhodamine activity probe, fluorescence polarization;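 active = inhibition above the mean of all tested compounds plus 3 SD, cut at about 24% in these data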;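 also: 0% = enzyme with DMSO and 100% = wells lacking PAFAH1B2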
Target sequence (P68402 whole entry, looked up): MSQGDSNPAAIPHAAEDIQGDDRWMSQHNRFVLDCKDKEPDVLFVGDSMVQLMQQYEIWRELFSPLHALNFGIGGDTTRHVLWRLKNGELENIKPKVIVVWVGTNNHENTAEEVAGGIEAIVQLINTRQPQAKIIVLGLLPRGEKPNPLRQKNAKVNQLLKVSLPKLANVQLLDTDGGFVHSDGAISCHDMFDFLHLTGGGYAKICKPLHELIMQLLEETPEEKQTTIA
Apaf1 inhib: inhibitors of human Apaf-1 apoptosome; reconstituted apoptosome caspase-3 activity, DEVD-Rh110 fluorescence; actives 0.71% (n = 330,000); O14727; AID 489030; inhibition, % at 20 µM; active = inhibition of at least 40% at 20 µM;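 also: plate controls were DMSO wells for no effect and DEVD-CHO caspase inhibitor wells for full effect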
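Material: cell-free apoptosome with Apaf-1, procaspase-3 and caspase-9; Buffer or medium: Hepes pH 7.5 with detergent and BSA; Reagent: cytochrome c trigger plus (Z-DEVD)2-Rh110 caspase-3 substrate; Times: compound with Apaf-1, dATP, procaspase-3 30 min, then 50 min reaction, room temperature; Technique: Rh110 fluorescence intensity.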
Apaf-1 inh conf2: Apaf-1 inhibition, single-dose confirmed; shares compounds with Apaf1 inhib; reconstituted apoptosome, caspase-3 DEVD-Rh110 fluorescence; inhibition, % at 20 µM; actives 25% (n = 1,800); AID 504614;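 active = mean inhibition of at least 40% at 20 µM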;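 also: plate controls were DMSO wells for no effect and DEVD-CHO caspase inhibitor control wells for full effect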
Rh110 quench: Rh110 signal interference in Apaf-1 inhibitor counter-screen; shares compounds with Apaf1 inhib; Rh110 fluorescence interference, quenched caspase reaction; activation (fluorescence interference), % at 20 µM; 1,800 tested, under 10 active;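 active = signal rise of 40% or more at 20 µM, treated as a fluorescence artifact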
Fluor interf inh: shows fluorescence interference in the Apaf-1 inhibitor assay format | AID 588538 | 460 tested, under 10 active | IC50, µM | shares compounds with Apaf1 inhib | fluorescence interference counterscreen, Apaf-1 assay format; call rule not given here
Numbers without * were called inactive; . = no result shown; ! = not active in a repeat.

SMILES	PAFAH2 inh	PAFAH1B3 inh	TDP2 inh	PAFAH1B2 inh	Apaf1 inhib	Apaf-1 inh conf2	Rh110 quench	others
CCCCCc1ccc(OCCCC[n+]2ccc(C)cc2)c(CCCCC)c1	0	5	-19	5	56*	37	12
O=C(Cc1cc(=O)[nH][nH]1)N/N=C/c1cccc2ccccc12	5	6	-5	-2	54*	13	-1
CCC(CC)c1nnc(NC(=O)CCN2C(=O)c3ccccc3C2=O)s1	4	0	-1	5	6	.	.
COc1ccc(C(CNC(=O)COc2c(C)cc(C)cc2C)N2CCOCC2)cc1 (stereo unspecified)	-2	5	2	2	66*	45*	7	Fluor interf inh=>100
C#CCCC(=O)O[C@H]1CCC[C@@]2(C(=O)N(Cc3ccccc3)c3ccccc32)[C@H]1NC(=O)CCc1ccccc1	.	.	2	.	.	.	.
O=[N+]([O-])c1ccc(O)c(C=Nc2cccc3ncccc23)c1	-5	6	-14	0	91*	16	1
CCNC(=O)N(C)[C@H]1C[C@H]2c3[nH]c4c(-c5cccc(C)c5)cccc4c3CCN2C[C@H]1[C@H](C)O	.	.	-2	.	.	.	.
O=C1CCC[C@H]2C[C@H](NCc3ccccc3Cl)CC[C@]23CCCN13	.	.	-4	.	.	.	.
COc1ccc(OCc2cc(C(=O)N3CCC(OC)CC3)no2)c2ccccc12	0	9	4	0	49*	25	6
CCCCCCCCCCCCCCCCn1cc[n+](C)c1	-8	4	3	2	80*	44*	14	Fluor interf inh=>100
COc1ccccc1/C=C/c1nc(S(=O)(=O)c2ccccc2)c(N(C)C)o1	8	12	-2	8	16	.	.
NC1=CC(=O)C(=O)c2ccccc21	7	12	15	6	.	.	.
CCCCCc1ccc(OCCCC[n+]2cccc(C)c2)c(CCCCC)c1	4	2	1	4	61*	40*	9	Fluor interf inh=>100
CC(C)COc1ccc(-c2csc(N3CCC(C(N)=O)CC3)n2)cc1	.	.	-7	.	.	.	.
COC(=O)[C@@]12CCCCC3=C1N(CCC3)C(=O)[C@H]2CC(=O)NCc1cccc(C(F)(F)F)c1	.	.	0	.	.	.	.
CCCN1CNc2c(c(=O)[nH]c(=S)n2CCc2c(Cl)cccc2Cl)C1	.	.	4	.	.	.	.
Cc1cccc(OCC(O)Cn2c(=N)n(Cc3ccccc3)c3ccccc32)c1 (stereo unspecified)	1	1	-24	3	58*	11	11
[O-]/C(=C(\C(=S)Nc1cccc2ccccc12)[n+]1ccccc1)c1ccc(Cl)s1	-5	9	3	10	47*	15	-2
COC(=O)[C@]12C[C@H](CC(=O)N3CCN(C(=O)c4ccco4)CC3)C(=O)N(Cc3ccco3)C1=C[C@H](C(C)C)O[C@@H]2C1CC1	.	.	-5	.	.	.	.
CC1=CC(C)(C)N2C(=O)C(=Nc3ccc(O)cc3)c3cccc1c32	5	18	12	5	90*	15	-3
Cc1ccc(/C=N/Nc2nc(C)cc(C)n2)cc1	1	6	15	0	-23	.	.
Oc1oc(-c2cccc3ccccc23)nc1/C=N/c1nccs1	5	0	1	-3	12	.	.
COc1ccc(-c2cc(=O)oc3c(O)c(O)ccc23)cc1	29	21	-2	5	6	.	.
COCc1[nH]nc2c1C(c1ccc(C)cc1)NC2=O (stereo unspecified)	.	.	-12	.	.	.	.
CCOc1ccccc1NC(=O)c1cc(-c2ccccn2)nc2ccccc12	4	2	-11	1	53*	15	7
SMILES	PAFAH2 inh	PAFAH1B3 inh	TDP2 inh	PAFAH1B2 inh	Apaf1 inhib	Apaf-1 inh conf2	Rh110 quench	others
CN(C=[N+](C)C)c1cccc2c1C(=O)c1ccccc1C2=O	0	11	4	3	43*	21	13
COc1ccccc1N1CCN(C(=O)c2ccc3c(c2)nc(C)n3-c2cc(OC)c(OC)c(OC)c2)CC1	.	.	-2	.	.	.	.
N#Cc1ccc(C23CC4(C2)[C@H](CN(Cc2ccc(-c5ccccc5)cc2)[C@@H]4c2ccccc2)C3c2ccc(C(F)(F)F)cc2)cc1 (stereo partly specified)	.	.	-1	.	45*	5	8
Cc1oc2c(c1C(=O)N1CCC(C)CC1)C(=O)c1ccccc1C2=O	.	.	16	.	42*	33	0
CCN(CC)CCCN=Cc1c(O)n(Cc2ccccc2)c(=O)c2ccccc12	3	7	2	-2	4	.	.
C[C@@H]1Cc2c(O)c(O)cc(O)c2C(=O)O1	9	14	.	1	13	.	.
O=C1C2=C(c3ccccc31)[N+](=O)[C@@H]1CCCC[C@@H]1N2[O-]	16	14	17	-1	75*	66*	-7	Fluor interf inh=>100
Cc1ccc(-n2nc3ccc(N)cc3n2)cc1Cl	6	5	15	0	96*	47*	2	Fluor interf inh=>100
CCN1CCN(Cc2ccc(NC(=O)c3cc(NC(=O)C(=O)c4c[nH]c5ccccc45)cc(OC)c3)cc2C(F)(F)F)CC1	-68	-30	1	-23	41*	24	1
O=C(COC(=O)/C=C/c1ccc2c(c1)OCO2)Nc1ccc(S(=O)(=O)N2CCCC2)cc1	-8	-7	6	-2	12	.	.
CCN(CC)CCCNC1=C(Cl)C(=O)c2ccccc2C1=O	-4	19	6	3	50*	65*	4	Fluor interf inh=>100
O=S(=O)(c1ccc(Br)cc1)N1CCN(c2ccc3nnc(-c4ccccc4)n3n2)CC1	-3	0	0	13	41*	55*	12	Fluor interf inh=>100
Cc1ccc(SCCC(=O)NCC2CCCO2)cc1 (stereo unspecified)	-1	6	-2	15	6	.	.
COc1cc(/C=C/C(=O)OCC(=O)NCCc2ccccc2)ccc1OC(F)F	23	6	-7	2	15	.	.
COc1ccc2ccccc2c1CN1CCN(c2ncc(Cc3ccccc3)cn2)CC1	.	.	-9	.	.	.	.
CCOC(=O)c1c(C)oc2c1cc(O)c1ccccc12	1	-4	2	8	16	.	.
Cc1nn(-c2ccccc2)c(C)c1/C=N\N1CCN(Cc2ccccc2Cl)CC1	.	.	1	.	.	.	.
c1cc(-c2nnc3n2N=C(c2ccc4c(c2)OCO4)CS3)ccn1	.	.	-5	.	.	.	.
Cc1ccnc(SCc2cc(=O)c(OC(=O)c3ccc(C)c([N+](=O)[O-])c3)co2)n1	.	.	0	.	.	.	.
C[C@@H]1COc2cc(Br)ccc2S(=O)(=O)N1Cc1cn(CCC2OCCO2)nn1	.	.	9	.	.	.	.
COc1ccc(-c2ccc(/C=C3\C(=O)N(c4ccccc4)N=C3c3ccccc3)o2)c([N+](=O)[O-])c1	12	10	-5	2	1	.	.
